Assay results: ChEMBL document CHEMBL2177092, “Phosphoramidate ProTides of the anticancer agent FUDR successfully deliver the preformed bioactive monophosphate in cells and confer advantage over the parent nucleoside” (J Med Chem, 2011); call rule not given here
pIC50: −log10 of the molar value. Blank lines part the entries; values can stand above or below the compound they belong to.

What was measured:
[1] = Cytostatic activity against mouse L1210/0 cells after 48 hrs by cell counting; assay type: functional, cell-based; settings: L1210/0, 48 h
Summary of the method: (§1)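 Suspension leukemia cells in DMEM with 10% FBS, 10 mM Hepes and 1 mM sodium pyruvate at 37 °C under 5% CO2. Seeded at 60 000 cells/well with graded compound levels. Grown 48 h (L1210) or 72 h (CEM), then counted by Coulter counter. Mean ± SD of two to four independent experiments.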

CCRF-CEM [2] = experiment: Cytostatic activity against human CEM/0 cells after 72 hrs by cell counting; assay type: functional, cell-based
Summary of the method: (§2)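 Suspension leukemia cells in DMEM with 10% FBS, 10 mM Hepes and 1 mM sodium pyruvate at 37 °C under 5% CO2. Seeded at 60 000 cells/well with graded compound levels. Grown 48 h (L1210) or 72 h (CEM), then counted by Coulter counter. […] Mean ± SD of two to four independent experiments.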

L1210 [3] = experiment: Ratio of IC50 for Mycoplasma hyorhinis-infected mouse L1210 cells to IC50 for mouse L1210/0 cells after 48 hrs by cell counting; assay type: functional
Summary of the method: (§3)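 Murine L1210/0 cells were compared with L1210/TK cells, selected for resistance to 5-bromo-2'-dUrd, and with L1210.Hyor cells, chronically infected with Mycoplasma hyorhinis. Cells were grown in DMEM with 10% FBS, 10 mM Hepes and 1 mM pyruvate at 37 °C and 5% CO2, then seeded at 60 000 cells/well with compound. They were Coulter-counted after 48 h. […] Mean of 2–4 experiments.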

HeLa [4] = experiment: Cytostatic activity against thymidine-kinase deficient human HeLa cells […]; assay type: functional, cell-based
L1210 [5] = experiment: Cytostatic activity against thymidine-kinase deficient mouse L1210 cells after 48 hrs by cell counting; assay type: functional, cell-based; settings: L1210, 48 h; summary of the method: as §1
L1210 [6] = experiment: Ratio of FUDR IC50 to compound IC50 for thymidine-kinase deficient mouse L1210 cells after 48 hrs by cell counting; assay type: functional
HeLa [7] = experiment: Cytostatic activity against human HeLa cells […] by cell counting; assay type: functional, cell-based
CCRF-CEM [8] = experiment: Cytostatic activity against thymidine-kinase deficient human CEM cells after 72 hrs by cell counting; assay type: functional, cell-based; summary of the method: as §1
L1210 [9] = experiment: Cytostatic activity against Mycoplasma hyorhinis-infected mouse L1210 cells after 48 hrs by cell counting; assay type: functional, cell-based; settings: L1210, 48 h; summary of the method: as §1
L1210 [10] = experiment: Ratio of IC50 for thymidine-kinase deficient mouse L1210 cells to IC50 for mouse L1210/0 cells after 48 hrs by cell counting; assay type: functional; summary of the method: as §3
HeLa [11] = experiment: Ratio of IC50 for thymidine-kinase deficient human HeLa cells to IC50 for human HeLa cells by cell counting
[12] = Half life in Trizma buffer at pH 7.6 at 3 mg by [31P]NMR spectroscopy in presence of carboxypeptidase Y; assay type: physicochemical; settings: yeast (Saccharomyces cerevisiae)
Summary of the method: (§4)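 Compound (3.0 mg) in acetone-d6 with Trizma buffer pH 7.6. A control 31P NMR spectrum (202 MHz) was taken at 25 °C, then defrosted carboxypeptidase Y (0.1 mg in Trizma) added. Spectra recorded every 7 min over 14 h at 25 °C to follow conversion to metabolites. Half-life was estimated from these spectra.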

[13] = Drug metabolism in Trizma buffer at pH 7.6 assessed as metabolite 5-Fluoro-2'-deoxyuridine-5'-O-[1-naphthyl(L-alaninyl)]phosphate formation at 3 mg measured every 7 mins over 14 hrs by [31P]NMR spectroscopy in presence of carboxypeptidase Y; assay type: physicochemical; settings: pH 7.6, 14 h; summary of the method: as §4
[14] = Ratio of 5-FU IC50 to compound IC50 for mouse L1210/0 cells after 48 hrs by cell counting; assay type: functional
[15] = Drug metabolism in Trizma buffer at pH 7.6 assessed as metabolite 5-Fluoro-2'deoxyuridine 5'-O-[(L-Alaninyl)]phosphate formation at 3 mg measured after 45 mins by [31P]NMR spectroscopy in presence of carboxypeptidase Y; assay type: physicochemical; settings: pH 7.6, 0.75 h; summary of the method: as §4
[16] = Stability in DMSO/D2O assessed as parent compound at 5 mg measured after 13 hrs 30 mins by [31P]NMR spectroscopy in presence of human serum; assay type: ADME; settings: read-out: Stability
Summary of the method: (§5)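 Compound (5.0 mg) dissolved in DMSO plus D2O and a control 31P NMR spectrum taken at 37 °C. Previously defrosted human serum then added. Spectra taken every 15 min over 14 h at 37 °C and processed by Lorentz-Gauss deconvolution. Parent and metabolite peaks were tracked by chemical shift.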

[17] = Drug metabolism in DMSO/D2O assessed as metabolite 5-Fluoro-2'deoxyuridine 5'-O-[(L-Alaninyl)]phosphate formation at 5 mg measured after 11 hrs 30 mins by [31P]NMR spectroscopy in presence of human serum; assay type: ADME; summary of the method: as §5
[18] = Drug metabolism in DMSO/D2O assessed as metabolite 5-Fluoro-2'-deoxyuridine-5'-O-[1-naphthyl(L-alaninyl)]phosphate formation at 5 mg measured after 6 hrs 45 mins by [31P]NMR spectroscopy in presence of human serum; assay type: ADME; summary of the method: as §5
CCRF-CEM [19] = experiment: Ratio of IC50 for ENT1 transporter-deficient human CEM cells to IC50 for human CEM cells expressing human ENT1 transporter after 72 hrs by cell counting; assay type: functional
Summary of the method: (§6)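 Human T-lymphocyte CEM cells with (CEM/hEnt-1) or lacking (CEM/hEnt-0) the hENT1 transporter were seeded at 60 000 cells/well with graded compound concentrations. Transporter-inhibition runs added dipyridamole (10 μM) or NBMPR (10 μM) to CEM/hEnt-1 cells. […] Ratios are formed against untreated CEM/hEnt-1 IC50. Mean of 2–4 experiments.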

CCRF-CEM [20] = experiment: Cytostatic activity against ENT1 transporter-deficient human CEM cells after 72 hrs by cell counting; assay type: functional, cell-based; summary of the method: as §2
CCRF-CEM [21] = experiment: Cytostatic activity against human CEM cells expressing human ENT1 transporter after 72 hrs by cell counting in presence of dipyridamole; assay type: functional, cell-based
Summary of the method: (§7)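 CEM/hEnt-1 cells with 10 μM dipyridamole or 10 μM NBMPR added alongside graded compound levels, in DMEM with 10% FBS, 10 mM Hepes and 1 mM sodium pyruvate at 37 °C under 5% CO2. Seeded at 60 000 cells/well, counted by Coulter counter after 3 days.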

CCRF-CEM [22] = experiment: Cytostatic activity against human CEM cells expressing human ENT1 transporter after 72 hrs by cell counting; assay type: functional, cell-based; summary of the method: as §2
CCRF-CEM [23] = experiment: Ratio of IC50 for human CEM cells expressing human ENT1 transporter in presence of NBMPR to IC50 for human CEM cells expressing human ENT1 transporter; assay type: functional; summary of the method: as §6
CCRF-CEM [24] = experiment: Cytostatic activity against human CEM cells expressing human ENT1 transporter after 72 hrs by cell counting in presence of NBMPR; assay type: functional, cell-based; summary of the method: as §7
[25] = Hydrolytic stability in aqueous buffer at pH 1 at 2.6 mg measured every 12 mins over 14 hrs by [31P]NMR spectroscopy; assay type: physicochemical; settings: pH 1, 14 h
Summary of the method: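 Compound (2.6 mg) in methanol-d4 with pH 1 buffer made from equal parts 0.2 M HCl and 0.2 M KCl. 31P NMR at 37 °C, spectra recorded every 12 min over 14 h.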

CCRF-CEM [26] = experiment: Ratio of IC50 for human CEM cells expressing human ENT1 transporter in presence of dipyridamole to IC50 for human CEM cells expressing human ENT1 transporter; assay type: functional; summary of the method: as §6
[27] = Stability of the compound in potassium phosphate buffer at pH 7.4 assessed as E.coli thymidine phosphorylase-mediated release of 5-FU after 5 mins by [19F] NMR spectroscopy; assay type: ADME; settings: pH 7.4, 5 min
Summary of the method: (§8)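 Compound (6.0 mg) in methanol-d4 plus 300 mM potassium phosphate buffer pH 7.4. […] 19F NMR recorded at 5 min, 14 h and 72 h at 25 °C, with 5-FU identified by its signal near δF 169.50 ppm.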

[28] = Stability of the compound in potassium phosphate buffer at pH 7.4 assessed as E.coli thymidine phosphorylase-mediated release of 5-FU after 14 to 72 hrs by [19F] NMR spectroscopy; assay type: ADME; summary of the method: as §8
[29] = Hydrolytic stability in aqueous buffer at pH 8 at 4.5 mg measured every 12 mins over 14 hrs by [31P]NMR spectroscopy; assay type: physicochemical; settings: pH 8, 14 h
Summary of the method: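 Compound (4.5 mg) in methanol-d4 with pH 8 buffer (0.1 M Na2HPO4 adjusted with 0.1 M HCl). In situ 31P NMR (202 MHz) at 37 °C, spectra recorded every 12 min over 14 h.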

pIC50 [1]: 7.49
pIC50 (CCRF-CEM [2]): 6.77
pIC50 (HeLa [4]): 5.23
pIC50 (L1210 [5]): 6.85
pIC50 (HeLa [7]): 6.74
pIC50 (CCRF-CEM [8]): 5.92
pIC50 (L1210 [9]): 7.40
Compound: C[C@H](NP(=O)(OC[C@H]1O[C@@H](n2cc(F)c(=O)[nH]c2=O)C[C@@H]1O)Oc1ccccc1)C(=O)OC1CCCCC1 (mixture of isomers)
Ratio IC50 (L1210 [3]): 1.25
Ratio IC50 (L1210 [6]): 21

Compound: COC(=O)[C@H](C)NP(=O)(OC[C@H]1O[C@@H](n2cc(F)c(=O)[nH]c2=O)C[C@@H]1O)Oc1ccccc1 (mixture of isomers)
pIC50 [1]: 7.40
pIC50 (CCRF-CEM [2]): 6.15
Ratio IC50 (L1210 [3]): 22
pIC50 (HeLa [4]): 5.33
pIC50 (L1210 [5]): 4.39
pIC50 (HeLa [7]): 6.55
Ratio IC50 (L1210 [10]): 2000
pIC50 (CCRF-CEM [8]): 4.46
pIC50 (L1210 [9]): 6.06
Ratio IC50 (HeLa [11]): 15

Compound: CCCCCOC(=O)[C@H](C)NP(=O)(OC[C@H]1O[C@@H](n2cc(F)c(=O)[nH]c2=O)C[C@@H]1O)Oc1cccc2ccccc12 (mixture of isomers)
half-life [12]: < 5 min
pIC50 [1]: 8.68
pIC50 (CCRF-CEM [2]): 7.82
Ratio IC50 (L1210 [3]): 2.9
pIC50 (HeLa [4]): 6.36
pIC50 (L1210 [5]): 6.89
Drug metabolism [13]: Active
pIC50 (HeLa [7]): 7.54
Ratio IC50 (L1210 [10]): 40
pIC50 (CCRF-CEM [8]): 6.55
Ratio IC50 [14]: 100
Drug metabolism [15]: Active
pIC50 (L1210 [9]): 8.22

Compound: CCOC(=O)[C@H](C)NP(=O)(OC[C@H]1O[C@@H](n2cc(F)c(=O)[nH]c2=O)C[C@@H]1O)Oc1cccc2ccccc12 (mixture of isomers)
remaining at 13.5 h [16]: 96%
Drug metabolism [17]: Active
pIC50 [1]: 7.55
pIC50 (CCRF-CEM [2]): 6.60
Ratio IC50 (L1210 [3]): 3.4
Drug metabolism [18]: Active
pIC50 (HeLa [4]): 5.55
pIC50 (L1210 [5]): 6.44
pIC50 (HeLa [7]): 6.66
pIC50 (CCRF-CEM [8]): 5.80
pIC50 (L1210 [9]): 7.02

Compound: C[C@H](NP(=O)(OC[C@H]1O[C@@H](n2cc(F)c(=O)[nH]c2=O)C[C@@H]1O)Oc1ccccc1)C(=O)OCc1ccccc1 (mixture of isomers)
Ratio IC50 (CCRF-CEM [19]): 7
pIC50 (CCRF-CEM [20]): 5.85
pIC50 (CCRF-CEM [21]): 6.18
pIC50 (CCRF-CEM [22]): 6.89
Ratio IC50 (CCRF-CEM [23]): 2
pIC50 [1]: 7.59
pIC50 (CCRF-CEM [2]): 6.74
Ratio IC50 (L1210 [3]): 5.8
pIC50 (HeLa [4]): 4.72
pIC50 (L1210 [5]): 4.89
pIC50 (CCRF-CEM [24]): 6.14
Stability [25]: Stable
pIC50 (HeLa [7]): 6.89
Ratio IC50 (CCRF-CEM [26]): 2
pIC50 (CCRF-CEM [8]): 4.66
Stability [27]: Stable
pIC50 (L1210 [9]): 6.82
Stability [28]: Stable
Stability [29]: Stable
